In ChEMBL document CHEMBL4152378, “Discovery of a Branched Peptide That Recognizes the Rev Response Element (RRE) RNA and Blocks HIV-1 Replication” (J Med Chem, 2018):
Activity calls are given as the source filed them. The calls are words filed in the database; no cut-off is given here.

Legend:
[1] = system: Human immunodeficiency virus 1; assay: Binding affinity to HIV1 234 nucleotide NL4-3 5'-RRE RNA assessed as protection of secondary Rev binding sites from cleavage by […] incubated for 1 hr by SHAPE analysis
[2] = system: Human immunodeficiency virus 1; assay: Binding affinity to HIV1 RRE RNA in HEK293T cells transfected with HIV1 CMV driven GagPol-RRE plasmid assessed as reduction in Rev-RRE dependent nuclear export by measuring intracellular p24 levels at 70 uM after 48 hrs by ELISA relative to control; assay type: cell-based
Summary of the method: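 HEK 293T cells transfected with Rev and CMV-driven GagPol-RRE plasmids plus luciferase control; peptides added 5 h after transfection at 70 μM; cells lysed ~48 h post-transfection and intracellular p24 quantified by ELISA as percent inhibition.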

[3] = Binding affinity to HIV1 rev response element 2B RNA in presence of 10-fold excess TAR RNA by 2-AP based displacement assay; set-up: species or system Human immunodeficiency virus 1
Summary of the method: (§1)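 2-AP-labeled RRE IIB (0.1 μM) refolded at 95 °C 3 min, snap-cooled; titrated with peptide 0–20 μM in 10 mM potassium phosphate, 100 mM KCl, 1 mM MgCl2, 20 mM NaCl, pH 7.0; excitation 310 nm, emission decrease at 372 nm; Kd from Hill fit; at least duplicate, SD. Competition lines include 10-fold excess unlabeled RNA/DNA competitor.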

[4] = Cytotoxicity against HEK293T cells assessed as reduction in cell viability after 48 hrs by MTT assay; assay type: cell-based, HEK-293T; conditions: human
Summary of the method: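 MTT run in parallel with the transfected HEK 293T reporter set-up; ~48 h post-transfection MTT (5 mg/mL stock in PBS) added, 4 h at 37 °C; solubilized overnight with 10% SDS/0.01 N HCl; absorbance 570 nm; mean ± SD.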

[5] = Binding affinity to HIV1 rev response element 2B RNA in presence of 10-fold excess RRE DNA by 2-AP based displacement assay; set-up: species or system Human immunodeficiency virus 1; summary of the method: as §1
[6] = Binding affinity to HIV1 RRE RNA in HEK293T cells transfected with HIV1 CMV driven GagPol-RRE plasmid assessed as reduction in Rev-RRE dependent nuclear export by measuring intracellular p24 levels after 48 hrs by ELISA relative to control; assay type: cell-based; conditions: Human immunodeficiency virus 1, HEK-293T
[7] = system: Human immunodeficiency virus 1; assay: Binding affinity to [32P]-labeled HIV-rev response element 2B RNA assessed as protection of upper stem region from cleavage by RNase VI incubated for 10 mins up to 20 uM by autoradiography based nuclease protection assay
Summary of the method: (§2)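 5'-32P RRE IIB (10 nM) with 200 nM unlabeled RRE IIB refolded (95 °C 3 min, ice); incubated with peptide 0–20 μM on ice 4 h in 10 mM Tris pH 7, 100 mM KCl, 10 mM MgCl2; digested on ice with RNase V1 (0.002 U, 10 min) or RNase A (20 ng, 1 h); 12% denaturing PAGE, autoradiography.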

[8] = system: Human immunodeficiency virus 1; assay: Binding affinity to [32P]-labeled HIV-rev response element 2B RNA assessed as protection of internal loop region from cleavage by RNase A incubated for 1 hr up to 20 uM by autoradiography based nuclease protection assay; summary of the method: as §2
[9] = Binding affinity to HIV1 rev response element 2B RNA in presence of 10-fold excess no bulge RRE RNA by 2-AP based displacement assay; set-up: species or system Human immunodeficiency virus 1; summary of the method: as §1
[10] = Binding affinity to HIV1 rev response element 2B RNA by 2-AP based displacement assay; set-up: species or system Human immunodeficiency virus 1; summary of the method: as §1

Kd [10] [nM] | Structure (SMILES) | inhibition [2] [%] | other results
880 | N=C(N)N[C@@H]1C[C@H](C(=O)N[C@@H](Cc2ccc(O)cc2)C(N)=O)N(C(=O)CN(CCNC(=O)[C@H](CCCCNC(=O)c2cnccn2)NC(=O)[C@H](CCCCNC(=O)[C@H]2C[C@@H](N)CN2C(=O)CN(CCNC(=O)CN(CCN)C(=O)Cn2cnc3c(=O)[nH]c(N)nc32)C(=O)Cn2cnc3c(=O)[nH]c(N)nc32)NC(=O)[C@H]2C[C@@H](N)CN2C(=O)CN(CCNC(=O)CN(CCN)C(=O)Cn2cnc3c(=O)[nH]c(N)nc32)C(=O)Cn2cnc3c(=O)[nH]c(N)nc32)C(=O)Cn2cnc3c(=O)[nH]c(N)nc32)C1 | > 50 | Activity [1]: Active; Kd [3]: 3090 nM; CC50 at 48 h [4]: 135000 nM; Kd [5]: 990 nM; IC50 [6]: 15400 nM; Activity [7]: Active; Activity [8]: Active; Kd [9]: 2040 nM
2570 | N=C(N)N[C@@H]1C[C@H](C(=O)NCCCC[C@H](NC(=O)[C@H]2C[C@@H](NC(=N)N)CN2C(=O)[C@H]2C[C@@H](N)CN2C(=O)[C@H]2C[C@@H](NC(=N)N)CN2)C(=O)N2C[C@H](N)C[C@@H]2C(=O)N2C[C@H](N)C[C@@H]2C(=O)N[C@@H](CCCCNC(=O)c2ccc(B3OC(=O)c4cc(O)ccc4O3)cc2)C(=O)N[C@@H](Cc2ccc(O)cc2)C(N)=O)N(C(=O)[C@H]2C[C@@H](N)CN2C(=O)[C@H]2C[C@@H](NC(=N)N)CN2)C1 | > 50 | 
410 | N=C(N)N[C@@H]1C[C@H](C(=O)NCCN(CC(=O)N[C@@H](CCCCNC(=O)c2ccc(B(O)O)cc2)C(=O)N[C@@H](Cc2ccc(O)cc2)C(N)=O)C(=O)Cn2cnc3c(=O)[nH]c(N)nc32)N(C(=O)[C@H](CCCCNC(=O)[C@H]2C[C@@H](NC(=N)N)CN2C(=O)[C@H]2C[C@@H](NC(=N)N)CN2C(=O)[C@H]2C[C@@H](N)CN2)NC(=O)[C@H]2C[C@@H](NC(=N)N)CN2C(=O)[C@H]2C[C@@H](NC(=N)N)CN2C(=O)[C@H]2C[C@@H](N)CN2)C1 | > 50 | 
1120 | N=C(N)N[C@@H]1C[C@H](C(=O)NCCCC[C@H](NC(=O)[C@H]2C[C@@H](NC(=N)N)CN2C(=O)[C@H]2C[C@@H](N)CN2C(=O)[C@H]2C[C@@H](NC(=N)N)CN2)C(=O)N[C@@H](CCCCNC(=O)c2cnccn2)C(=O)N[C@@H](CCCCNC(=O)c2cnccn2)C(=O)NCCN(CC(=O)N[C@@H](Cc2ccc(O)cc2)C(N)=O)C(=O)Cn2cnc3c(=O)[nH]c(N)nc32)N(C(=O)[C@H]2C[C@@H](N)CN2C(=O)[C@H]2C[C@@H](NC(=N)N)CN2)C1 | > 50 | 
1640 | N=C(N)N[C@@H]1C[C@H](C(=O)N2C[C@H](NC(=N)N)C[C@@H]2C(=O)N[C@@H](CCCCNC(=O)c2cnccn2)C(=O)N[C@@H](Cc2ccc(O)cc2)C(N)=O)N(C(=O)[C@H](CCCCNC(=O)[C@H](CCCCNC(=O)c2cnccn2)NC(=O)[C@H]2C[C@@H](N)CN2C(=O)CN(CCN)C(=O)Cn2cnc3c(=O)[nH]c(N)nc32)NC(=O)[C@H](CCCCNC(=O)c2cnccn2)NC(=O)[C@H]2C[C@@H](N)CN2C(=O)CN(CCN)C(=O)Cn2cnc3c(=O)[nH]c(N)nc32)C1 | > 50 | 
1500 | N=C(N)N[C@@H]1C[C@H](C(=O)N[C@@H](Cc2ccc(O)cc2)C(N)=O)N(C(=O)[C@H](CCCCNC(=O)c2cnccn2)NC(=O)[C@H](Cc2cccc3ccccc23)NC(=O)[C@H](CCCCNC(=O)[C@H](CCCCNC(=O)c2ccc(B(O)O)cc2)NC(=O)[C@H]2C[C@@H](N)CN2C(=O)[C@H]2C[C@@H](NC(=N)N)CN2)NC(=O)[C@H](CCCCNC(=O)c2ccc(B(O)O)cc2)NC(=O)[C@H]2C[C@@H](N)CN2C(=O)[C@H]2C[C@@H](NC(=N)N)CN2)C1 | > 50 | 
